Only some compounds are listed: those with a hit (about 1.9% of all), similar ones and a draw of the others.
FAS-TE inh – FAS thioesterase domain inhibitors, primary screen, biochemical, fluorescence intensity, uHTS | recombinant FAS-TE, OMFH fluorogenic substrate, fluorescence endpoint | hit rate 0.67% among 360,000 | AID 602261, 2012 | inhibition, % at 15 µM;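 active means compounds whose normalised, plate-corrected inhibition of enzyme fluorescence in the single-dose primary screen is 50% or more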;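 further: 0% = DMSO with enzyme and 100% = substrate without enzyme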
SUMO1 PPI mod – modulators of SUMO1 protein-protein interactions, primary screen, biochemical, uHTS. hit rate 0.33% among 360,000. AID 602429, 2012. inhibition, % at 20 µM. SUMO1 binding to a labelled peptide, TR-FRET, 1 h. Small ubiquitin-related modifier 1 (Homo sapiens), P63165; in the data active means inhibition above about 37%
Scp1 inh – Scp-1 phosphatase inhibitors, primary screen, biochemical, colorimetric, uHTS; AID 493091, 2011; Carboxy-terminal domain RNA polymerase II polypeptide A small phosphatase 1 (Homo …; hit rate 0.88% among 340,000; Recombinant Scp1, phosphopeptide, malachite green phosphate absorbance; inhibition, % at 20 µM;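 active means inhibition above about 50% at 20 µM, limit read from the data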;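 further: plate controls were DMSO wells with enzyme for no effect and wells lacking enzyme for full effect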
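Material: truncated SCP-1 phosphatase (76-261aa) / Buffer or medium: 50 mM Tris acetate pH 5.5, 0.005% Tween-20, 10 mM MgCl2 / Compound dosing: one concentration, 20 µM, with 1.0% DMSO / Incubation: 45 min room-temperature reaction, 5 min colour, 30 min stabiliser / Detection: colorimetric free-phosphate detection, absorbance 630 nm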
STEP inh – STEP phosphatase inhibitors, primary screen, biochemical, fluorescence intensity, uHTS; hit rate 0.25% among 360,000; recombinant STEP, OMFP fluorogenic substrate; AID 588621, 2011; Tyrosine-protein phosphatase non-receptor type 5 (Homo sapiens), P54829; inhibition, % at 20 µM;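 active means inhibition at 20 µM, scaled per plate between control wells, above about 37%, limit read from the data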;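 further: 0% = DMSO with enzyme and substrate and 100% = substrate only without enzyme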
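System: isolated STEP enzyme; schedule: 20 min enzyme reaction at room temperature, protected from light; medium: Bis-Tris buffer pH 6.0, 2.5 mM DTT, 0.005% Tween 20; signal: fluorescence, 480/540 nm; dosing: single compound dose of 20 µM, 1% DMSO final; also added: OMFP substrate, 25 µM final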
LMPTP inh – LMPTP phosphatase inhibitors, primary screen, biochemical, fluorescence intensity, uHTS; Low molecular weight phosphotyrosine protein phosphatase (Homo sapiens), P24666; recombinant LMPTP-A, OMFP fluorogenic substrate; inhibition, % at 20 µM; hit rate 0.22% among 360,000;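 active means compounds that cut the enzyme signal by at least half of the control window in the single-dose screen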;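 further: plate controls were DMSO wells with enzyme plus substrate for no effect and substrate without enzyme for full effect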
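Assay system: LMPTP-A, protein tyrosine phosphatase of low molecular weight / Medium: pH 6.0 Bis-Tris buffer with DTT and Triton X-100 / Schedule: 50 min enzyme reaction at room temperature, protected from light / Measured by: endpoint fluorescence intensity from OMFP dephosphorylation / Read-out basis: % inhibition relative to no-enzyme and uninhibited control wells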
Scp-1 conf – Scp-1 phosphatase inhibitors, retest, confirmation, biochemical, colorimetric, single concentration. shares compounds with Scp1 inh. AID 540281, 2011. inhibition, % at 20 µM. hit rate 61% among 2,500. recombinant SCP-1 catalytic domain, phosphate release, malachite green absorbance;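 further: plate controls were DMSO with enzyme for no effect and buffer wells lacking enzyme for full effect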
Scp-1 MG ctr – colorimetric readout interference by compounds, confirmation, artefact control for Scp-1 inhibitor project, biochemical, single concentration. AID 540313, 2011. shares compounds with Scp1 inh. Colorimetric interference counterscreen, malachite green absorbance 630 nm. 2,500 tested, under 10 active. apparent inhibition (interference), % at 20 µM;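 further: compounds added after enzyme reaction finished so only phosphate colour detection is probed; plate controls were DMSO wells with completed Scp-1 reaction for no effect and substrate wells lacking enzyme for full effect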
Scp-1 Tm shift – Scp-1 binding by thermal shift, confirmation, orthogonal assay for Scp-1 inhibitor project, biophysical, differential scanning fluorimetry. Recombinant SCP1, Sypro Orange thermal shift Tm. hit rate 25% among 1,500. shares compounds with Scp1 inh. thermal shift relative to vanadate control, % at 40 µM;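 active means substances whose mean melting-temperature shift, as a percentage of the reference inhibitor's shift, reaches about 5.3%, limit read from the data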;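 further: 0% = Tm of DMSO wells and 100% = Tm with sodium orthovanadate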
STEP inh conf – STEP phosphatase inhibitor hit confirmation, biochemical, fluorescence intensity, single concentration | shares compounds with STEP inh | recombinant STEP, OMFP fluorogenic substrate | inhibition, % at 20 µM | hit rate 32% among 520 | AID 623866, 2012; call rule not given here;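 further: 0% = enzyme with substrate plus DMSO and 100% = substrate without enzyme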
Numbers without * were called inactive; . = no result shown.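 How the source made its calls, unless noted: active means inhibition of at least 30% at 20 µM; inactive means the rest.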

SMILES	FAS-TE inh	SUMO1 PPI mod	Scp1 inh	STEP inh	LMPTP inh	Scp-1 conf	Scp-1 MG ctr	Scp-1 Tm shift	others
COC(=O)c1ccc(C(=O)Nc2ccc3c(c2)C(=O)NC3=O)cc1	-4	95*	75*	94*	31	47*	-12	6.0*	STEP inh conf=2
O=C1CCCC2=C1C(c1ccc(Br)cc1)c1c([nH]c(=S)[nH]c1=O)N2 (configuration not stated)	-6	13	0	1	18	.	.	.
O=C(CSc1nnc2c(n1)[nH]c1ccc(F)cc12)NCc1ccc(F)cc1	1	-2	65*	60*	12	25	-10	.	STEP inh conf=-4
CC(=O)Nc1cccc(NC(=O)c2cc([N+](=O)[O-])ccc2N2CCCCC2)c1	32	-30	-2	0	0	.	.	.
CC1=NOC(=O)/C1=C\c1ccc(-c2ccccc2Br)o1	-5	30	-3	3	5	.	.	.
CSCCNC(=O)C1(C)CCN1C(=O)c1cc(C)n(C)n1 (configuration not stated)	-10	5	.	4	-2	.	.	.
Cc1nc2cc(-c3ccc(Br)cc3)[nH]n2c(=O)c1Cl	0	12	96*	97*	38	20	-7	.	STEP inh conf=1
COc1ccccc1C(=O)Nc1c2c(nn1-c1cccc(C)c1C)CS(=O)(=O)C2	7	18	73*	22	-1	46*	-14	-12
COc1cc(/C=C(\C#N)c2nc(-c3cc4ccccc4oc3=O)cs2)ccc1O	0	7	-1	-2	4	.	.	.
O=C(CN1C(=O)S/C(=C\c2cc(Cl)c(O)c(Cl)c2)C1=O)Nc1ccccc1	8	-16	6	0	-4	.	.	.
O=C(Cn1cnc2c(nnn2-c2ccccc2)c1=O)NCc1ccc(F)cc1	-3	17	101*	77*	34	96*	3	-2	STEP inh conf=26
CC(C)Oc1ccc(CCc2n[nH]c(=S)n2-c2ccccc2)cc1	0	-4	16	0	0	.	.	.
Cc1cc(=O)oc2cc(NC(=S)NNC(=O)c3c(Cl)cnn3C)ccc12	-1	17	70*	13	3	67*	-7	-1
CCC(=O)Nc1ccc2c(c1)OC[C@@H](C)N(Cc1ccccc1F)C[C@@H](C)[C@@H](OC)CN(C)C2=O	.	5	.	.	-2	.	.	.
Cn1c(C(C(=O)NCC2CCCO2)N(C(=O)Cn2nnc3ccccc32)C2CCCCC2)nc2ccccc21 (configuration not stated)	-1	3	68*	-3	0	-18	-15	.
Nc1ccc(C(=O)Nc2ccc(Nc3ccncc3)cc2)cc1	-28	40	-14	0	7	.	.	.
O=C(/C=C/c1ccccc1)NCCSCc1ccc(Cl)cc1	-2	2	-11	-1	1	.	.	.
Cc1ccc(CN2CC(C(=O)Nc3ncc(C)s3)CC2=O)cc1 (configuration not stated)	-4	0	51*	1	-1	2	-9	.
O=C(c1ccc([N+](=O)[O-])cc1)c1cc2ccc(O)cc2oc1=O	-3	-29	72*	53*	22	55*	-5	5.7*	STEP inh conf=0
CC(C)c1ccc(OC(=O)c2cccc(S(=O)(=O)N3CCN(C)CC3)c2)cc1	2	3	96*	-2	-2	86*	-8	-27
Cc1ccc2c(c1)C1OCCC1C1N2C(=O)C2C(C(=O)O)C3C=CC21O3 (configuration not stated)	-4	2	77*	2	0	34*	-17	4
Cn1c(=O)c2c(ncn2CC(=O)N2CCN(S(=O)(=O)c3ccc(Cl)cc3)CC2)n(C)c1=O	0	2	64*	-2	0	-13	-13	.
CC(=O)Nc1cc2c(c(Cl)c1Cl)-c1ccccc1C2=O	-7	37	80*	6	23	-15	-13	.
CCCc1c(Cc2cccc(F)c2)ncn1Cc1cccc(-c2ccccc2)c1	.	2	.	.	4	.	.	.
CC(=O)c1c(C)oc(C)c1CSCc1ccc(C(=O)O)o1	-4	8	65*	11	19	56*	-15	-2
SMILES	FAS-TE inh	SUMO1 PPI mod	Scp1 inh	STEP inh	LMPTP inh	Scp-1 conf	Scp-1 MG ctr	Scp-1 Tm shift	others
N#C/C(=C\c1ccc(OC(=O)c2ccc(Cl)s2)cc1)c1nc2ccccc2[nH]1	-5	4	99*	71*	46	74*	-10	-3	STEP inh conf=25*
COc1ccc(N2CCN(Cc3nc(-c4ccccc4)no3)CC2)cc1	2	-2	-9	-3	-1	.	.	.
CC(=O)c1cccc(Nc2ccc(C#N)cc2)c1	-7	-6	.	-4	0	.	.	.
CCCc1cc(=O)oc2cc(OCC(=O)Nc3ccc(S(N)(=O)=O)cc3)ccc12	2	55*	100*	69*	84*	85*	-8	2	STEP inh conf=65*
C=CCN1C(=O)C(=O)N(CC(=O)NCC(=O)Nc2ccc(F)c(F)c2F)C1=O	-9	4	-2	-2	-1	-9	-3	.
O=c1c(C=Nc2ccc(Cl)cc2)c[nH]n1-c1cccc(Cl)n1	-2	-9	102*	79*	62*	99*	0	-3	STEP inh conf=2
Cc1ccc([C@H]2N[C@]3(CCCN(Cc4ccc(Br)cc4)C3=O)[C@H]3C(=O)N(Cc4ccccc4)C(=O)[C@@H]23)cc1	33	6	.	2	3	.	.	.
COc1ccc(CNC(=O)CN(C)S(=O)(=O)c2ccc3c(c2)n(C)c(=O)c(=O)n3C)cc1	-1	5	-6	0	-1	-8	-12	.
Cc1cc(=O)oc2cc(NC(=O)c3ccc(OC(F)F)cc3)ccc12	-7	-1	87*	84*	41	79*	-12	-6	STEP inh conf=13
O=C1NN(c2ccccc2)C(=O)C1=Cc1ccccc1O	-10	-12	.	1	-2	.	.	.
COc1ccc(NC(=O)CN2C(=O)NC(C)(c3ccccc3)C2=O)c(OC)c1 (configuration not stated)	-3	9	-6	1	1	.	.	.

Screening data: PubChem BioAssay, Sanford-Burnham Center for Chemical Genomics
